# From ChEMBL document CHEMBL1177786, “Synthesis of novel beta-carbolines with efficient DNA-binding capacity and potent cytotoxicity” (Bioorg Med Chem Lett, 2010)
# Columns and labels:
# [1] = Cytotoxicity against human BCG823 cells by MTT assay; assay type: functional, cell-based
# In short: (§1)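 MTT assay in human tumour lines. IC50 is the compound concentration giving a 50% drop in optical density relative to untreated cells. Values are means of three independent determinations.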
# MCF7 = experiment: Cytotoxicity against human MCF7 cells by MTT assay; assay type: functional, cell-based; in short: as §1
# OS-RC-2 = experiment: Cytotoxicity against human OS-RC2 cells by MTT assay; assay type: functional, cell-based; in short: as §1
# A-375 = experiment: Cytotoxicity against human A375 cells by MTT assay; assay type: functional, cell-based; in short: as §1
# 769-P = experiment: Cytotoxicity against human 769-P cells by MTT assay; assay type: functional, cell-based; in short: as §1
# HepG2 = experiment: Cytotoxicity against human HepG2 cells by MTT assay; assay type: functional, cell-based; in short: as §1
# 786-0 = experiment: Cytotoxicity against human 786-0 cells by MTT assay; assay type: functional, cell-based; in short: as §1
# KB = experiment: Cytotoxicity against human KB cells by MTT assay; assay type: functional, cell-based; in short: as §1
# Calf thymus DNA = experiment: Binding affinity to calf thymus DNA assessed as change in melting temperature at drug/DNA ratio 0.2 at pH 7.4; assay type: nucleic-acid assay; conditions: Bos taurus
# In short: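 Thermal denaturation of calf thymus DNA in PE buffer (1 mM Na₂HPO₄, 0.1 mM EDTA, pH 7.4), drug/DNA ratio 0.2; ΔTm taken as Tm of drug–DNA complex minus Tm of DNA alone.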
# HT-29 = experiment: Cytotoxicity against human HT-29 cells by MTT assay; assay type: functional, cell-based; in short: as §1
# CWR22R = experiment: Cytotoxicity against human 22Rv1 cells by MTT assay; assay type: functional, cell-based; in short: as §1
ΔTm (Calf thymus DNA),Structure (SMILES),IC50 [1],IC50 (MCF7),IC50 (OS-RC-2),IC50 (A-375),IC50 (769-P),IC50 (HepG2),IC50 (786-0),IC50 (KB),IC50 (HT-29),IC50 (CWR22R)
24.5 °C,CCN(CC)CCCNCc1cc2c3ccccc3n(C)c2cn1,> 100 µM,> 100 µM,> 100 µM,> 100 µM,> 100 µM,96.1 µM,87.6 µM,59.7 µM,35.7 µM,> 100 µM
,CCCCn1c2ccccc2c2cc(CNCCN(CC)CC)ncc21,20.2 µM,92.8 µM,> 100 µM,75.9 µM,7.4 µM,10.1 µM,37.6 µM,13.7 µM,7.8 µM,25.7 µM
,CC(=O)O[C@H]1C(=O)[C@@]2(C)[C@H]([C@H](OC(=O)c3ccccc3)[C@]3(O)C[C@H](OC(=O)[C@H](O)[C@@H](NC(=O)c4ccccc4)c4ccccc4)C(C)=C1C3(C)C)[C@]1(OC(C)=O)CO[C@@H]1C[C@@H]2O [PACLITAXEL],1.5 µM,1.3 µM,< 0.08 µM,,,< 0.08 µM,< 0.08 µM,0.08 µM,0.38 µM,0.08 µM
,CCN(CC)CCCCNCc1cc2c3ccccc3n(CCCc3ccccc3)c2cn1,8.8 µM,9.1 µM,27.7 µM,5.8 µM,10.9 µM,3.4 µM,9.2 µM,6.1 µM,6.4 µM,7.6 µM
,CCN(CC)CCNCc1cc2c3ccccc3n(Cc3ccc(F)cc3)c2cn1,10.9 µM,43.6 µM,93.6 µM,35 µM,8.8 µM,9.1 µM,13.1 µM,37.1 µM,36.2 µM,9 µM
,CCN(CC)CCCNCc1cc2c3ccccc3n(Cc3ccc(F)cc3)c2cn1,2.6 µM,31.8 µM,13.6 µM,13.7 µM,8.5 µM,8 µM,6.1 µM,33.1 µM,10.2 µM,3.6 µM
20.6 °C,CCCCn1c2ccccc2c2cc(CNCCCN(CC)CC)ncc21,5.9 µM,64.2 µM,35.7 µM,44.2 µM,2.2 µM,4.6 µM,19.5 µM,6.2 µM,2.6 µM,8.8 µM
,CCN(CC)CCCCNCc1cc2c3ccccc3n(C)c2cn1,> 100 µM,> 100 µM,> 100 µM,> 100 µM,> 100 µM,> 100 µM,> 100 µM,70.6 µM,33.1 µM,> 100 µM
,CCN(CC)CCCCNCc1cc2c3ccccc3n(Cc3ccccc3)c2cn1,29.3 µM,13.4 µM,55 µM,16.2 µM,31 µM,3 µM,6.2 µM,8.2 µM,27 µM,8.9 µM
,CCN(CC)CCCNCc1cc2c3ccccc3n(Cc3cccc(Cl)c3)c2cn1,8.1 µM,17.4 µM,8 µM,14.7 µM,14.3 µM,11.7 µM,13 µM,7.8 µM,9.3 µM,8.4 µM
,CCN(CC)CCNCc1cc2c3ccccc3n(Cc3ccccc3)c2cn1,9.7 µM,68.1 µM,> 100 µM,39.1 µM,2 µM,13.1 µM,14.4 µM,8.2 µM,5.2 µM,15.9 µM
